Test results reported in ChEMBL document CHEMBL2440111, “Overcoming doxorubicin-resistance in the NCI/ADR-RES model cancer cell line by novel anthracene-9,10-dione derivatives” (Bioorg Med Chem Lett, 2013).
The source made the active and inactive calls. The calls are words filed in the database; no cut-off is given here.

What was measured:
BXPC-3 [1] = test: Antiproliferative activity against human BxPC3 cells after 72 hrs by MTT assay; assay type: functional, cell-based; settings: BXPC-3, 72 h
Outline: (§1)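 Cells kept in exponential growth at 37 °C in humidified 5% CO2 with 2 mM L-glutamine, mycoplasma-checked. Compounds were applied over a dose range and viability was read by MTT relative to an untreated control. IC50 is the concentration giving a 50% decrease in viability. Values are mean ± SD of three independent experiments.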

PC-3 [2] = test: Antiproliferative activity against human PC3 cells at 20 uM after 72 hrs by MTT assay; assay type: functional; settings: PC-3, 72 h
Outline: (§2)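 Each cell line in the panel was treated with 20 µM compound, with doxorubicin as reference. Exponentially growing cells were grown at 37 °C in 5% CO2. MTT read-out served as a surrogate of viable cell number, expressed as % inhibition versus an untreated control. Values are mean ± SD of three independent experiments.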

NCI/ADR-RES [3] = test: Cell cycle arrest in human NCI/ADR-RES cells assessed as accumulation at S phase at 10 uM after 24 hrs using propidium iodide staining by flow cytometry (reference value: 14%); assay type: functional
PC-3 [4] = test: Antiproliferative activity against human PC3 cells after 72 hrs by MTT assay; assay type: functional, cell-based; settings: PC-3, 72 h; outline: as §1
[5] = Antiproliferative activity against human […] cells at 20 uM after 72 hrs by MTT assay; assay type: functional; outline: as §2
BXPC-3 [6] = test: Antiproliferative activity against human BxPC3 cells at 20 uM after 72 hrs by MTT assay; assay type: functional; settings: BXPC-3, 72 h; outline: as §2
NCI/ADR-RES [7] = test: Inhibition of colony formation in human NCI/ADR-RES cells after 24 hrs; assay type: functional, cell-based
Outline: (§3)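 NCI/ADR-RES cells were seeded at 100 cells/well and left to attach overnight. Serial compound dilutions were applied for 24 h, then washed out. Colonies grew in drug-free medium for 8-10 days and were fixed with 1% glutaraldehyde and stained with 2% crystal violet, 30 min each. Colonies were imaged and counted versus untreated control; values are means of ≥3 independent experiments.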

NCI/ADR-RES [8] = test: Inhibition of colony formation in human NCI/ADR-RES cells at 1 uM after 24 hrs; assay type: functional, cell-based; outline: as §3
U2OS [9] = test: Antiproliferative activity against human U2OS cells at 20 uM after 72 hrs by MTT assay; assay type: functional; outline: as §2
MIA PaCa-2 [10] = test: Antiproliferative activity against human MIAPaCa2 cells at 20 uM after 72 hrs by MTT assay; assay type: functional; settings: MIA PaCa-2, 72 h; outline: as §2
NCI/ADR-RES [11] = test: Antiproliferative activity against human NCI/ADR-RES cells at 20 uM after 72 hrs by MTT assay in presence of glutathione; assay type: functional
Outline: (§4)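 NCI/ADR-RES cells were pretreated for 2 h with 5 mM N-acetylcysteine or glutathione. Compound at 20 µM was then added for 72 h, with doxorubicin as positive control. Percent inhibition was measured by MTT.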

[12] = Antiproliferative activity against human Caov3 cells after 72 hrs by MTT assay; assay type: functional, cell-based; settings: Caov-3, 72 h; outline: as §1
OVCAR-8 [13] = test: Antiproliferative activity against human OVCAR8 cells after 72 hrs by MTT assay; assay type: functional, cell-based; settings: OVCAR-8, 72 h; outline: as §1
LNCaP [14] = test: Up-regulation of p53 expression in human LNCAP cells at 3 uM after 24 hrs by Western blot analysis; assay type: functional, cell-based
Outline: (§5)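 LNCaP cells were treated for 24 h, then lysed. Equal protein was run on 12% SDS-PAGE and blotted to PVDF. Membranes were blocked 1 h in 5% skim milk/TBS-0.1% Tween and probed overnight at 4 °C with anti-p53 or anti-caspase-9. A secondary antibody and ECL detection followed, with GAPDH as loading control.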

OVCAR-8 [15] = test: Antiproliferative activity against human OVCAR8 cells at 20 uM after 72 hrs by MTT assay in presence of N-acetylcysteine; assay type: functional, cell-based
NCI/ADR-RES [16] = test: Ratio of doxorubicin IC50 to compound IC50 for human NCI/ADR-RES cells; assay type: functional
DU-145 [17] = test: Antiproliferative activity against human DU145 cells after 72 hrs by MTT assay; assay type: functional, cell-based; settings: DU-145, 72 h; outline: as §1
NCI/ADR-RES [18] = test: Antiproliferative activity against human NCI/ADR-RES cells after 72 hrs by MTT assay; assay type: functional, cell-based; outline: as §1
NCI/ADR-RES [19] = test: Antiproliferative activity against human NCI/ADR-RES cells at 20 uM after 72 hrs by MTT assay; assay type: functional; outline: as §2
NCI/ADR-RES [20] = test: Cell cycle arrest in human NCI/ADR-RES cells assessed as accumulation at G2/M phase at 10 uM after 24 hrs using propidium iodide staining by flow cytometry (reference value: 35%); assay type: functional
OVCAR-8 [21] = test: Antiproliferative activity against human OVCAR8 cells at 20 uM after 72 hrs by MTT assay in presence of glutathione; assay type: functional, cell-based
U2OS [22] = test: Antiproliferative activity against human U2OS cells after 72 hrs by MTT assay; assay type: functional, cell-based; outline: as §1
MIA PaCa-2 [23] = test: Antiproliferative activity against human MIAPaCa2 cells after 72 hrs by MTT assay; assay type: functional, cell-based; settings: MIA PaCa-2, 72 h; outline: as §1
NCI/ADR-RES [24] = test: Antiproliferative activity against human NCI/ADR-RES cells at 20 uM after 72 hrs by MTT assay in presence of N-acetylcysteine; assay type: functional; outline: as §4
[25] = Antiproliferative activity against human […] cells after 72 hrs by MTT assay; assay type: functional, cell-based; outline: as §1
LNCaP [26] = test: Increase of cleaved caspase-9 level in human LNCAP cells at 3 uM after 24 hrs by Western blot analysis; assay type: functional, cell-based; outline: as §5
LNCaP [27] = test: Antiproliferative activity against human LNCAP cells after 72 hrs by MTT assay; assay type: functional, cell-based; outline: as §1
OVCAR-8 [28] = test: Antiproliferative activity against human OVCAR8 cells at 20 uM after 72 hrs by MTT assay; assay type: functional; settings: OVCAR-8, 72 h; outline: as §2
DU-145 [29] = test: Antiproliferative activity against human DU145 cells at 20 uM after 72 hrs by MTT assay; assay type: functional; settings: DU-145, 72 h; outline: as §2
NCI/ADR-RES [30] = test: Cell cycle arrest in human NCI/ADR-RES cells assessed as accumulation at G0/G1 phase at 10 uM after 24 hrs using propidium iodide staining by flow cytometry (reference value: 51%); assay type: functional
LNCaP [31] = test: Antiproliferative activity against human LNCAP cells at 20 uM after 72 hrs by MTT assay; assay type: functional; outline: as §2
[32] = Antiproliferative activity against human Caov3 cells at 20 uM after 72 hrs by MTT assay; assay type: functional; settings: Caov-3, 72 h; outline: as §2

Compound `Cc1ccc(S(=O)(=O)Oc2ccc(NCc3ccc(N)cc3)c3c2C(=O)c2ccccc2C3=O)cc1` has an IC50 (BXPC-3 [1]) of 1800 nM, an inhibition at 20 µM (PC-3 [2]) of 75.8% and an inhibition at 10 µM (NCI/ADR-RES [3]) of 25%. The IC50 (PC-3 [4]) was 6500 nM, the inhibition at 20 µM [5] was 75.1% and the inhibition at 20 µM (BXPC-3 [6]) was 94%. The IC50 (NCI/ADR-RES [7]) was 500 nM, the inhibition (NCI/ADR-RES [7]) was “Dose-dependent effect” and the inhibition (NCI/ADR-RES [8]) was “Active”. The inhibition at 20 µM (U2OS [9]) was 92.3%, the inhibition at 20 µM (MIA PaCa-2 [10]) was 91.1% and the inhibition at 20 µM (NCI/ADR-RES [11]) was over 60%. For the same compound, the IC50 [12] was 2500 nM, the IC50 (OVCAR-8 [13]) was 3500 nM and the Activity (LNCaP [14]) was “inactive”. The inhibition (OVCAR-8 [15]) was “Active”, the Ratio IC50 (NCI/ADR-RES [16]) was over 25 and the IC50 (DU-145 [17]) was 5400 nM. The IC50 (NCI/ADR-RES [18]) was 800 nM, the inhibition at 20 µM (NCI/ADR-RES [19]) was 80.5% and the inhibition at 10 µM (NCI/ADR-RES [20]) was 55%. For the same compound, the inhibition (OVCAR-8 [21]) was “Active”, the IC50 (U2OS [22]) was 2800 nM and the IC50 (MIA PaCa-2 [23]) was 2700 nM. The inhibition at 20 µM (NCI/ADR-RES [24]) was over 60%, the IC50 [25] was 3800 nM and the Activity (LNCaP [26]) was “Active”. The IC50 (LNCaP [27]) was 400 nM, the inhibition at 20 µM (OVCAR-8 [28]) was 85.4% and the inhibition at 20 µM (DU-145 [29]) was 87.2%. It also gave an inhibition at 10 µM (NCI/ADR-RES [30]) of 30%, an inhibition at 20 µM (LNCaP [31]) of 88.9% and an inhibition at 20 µM [32] of 85.7%.
